Reference: ChEMBL document CHEMBL4825702, “5-Aminonaphthalene derivatives as selective nonnucleoside nuclear receptor binding SET domain-protein 2 (NSD2) inhibitors for the treatment of multiple myeloma” (Eur J Med Chem, 2021)
The source made the active and inactive calls. The calls are words filed in the database; no cut-off is given here.

Legend:
[1] = target: Protein arginine N-methyltransferase 5 (Homo sapiens, UniProt O14744); assay: Inhibition of PRMT5 (unknown origin) using SAM as substrate preincubated for 10 mins followed by substrate addition measured after 4 hrs by AlphaLISA method
KMS-11 [2] = assay: cells; settings: Homo sapiens, KMS-11, 72 h, read-out: Activity
KMS-11 [3] = assay: Induction of apoptosis in human KMS-11 cells incubated for 72 hrs by annexin-V/FITC and propidium iodide staining based flow cytometry analysis; format: functional, cell-based; settings: dose 5-10 µM
[4] = MRT in CD-1 mouse at 2 mg/kg, ip measured up to 24 hrs by LC-MS/MS; format: ADME, organism-based; settings: in vivo
Procedure, shortened: (§1)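 CD-1 mice dosed at 2 mg/kg i.p. or i.v., n = 3 per group. Blood sampled at 0, 0.083, 0.25, 0.5, 1, 2, 4, 6, 8 and 24 h and spun for plasma. Internal standard added, deproteinized with methanol/acetonitrile (1:1), supernatant diluted and analysed by LC/MS/MS.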

[5] = Tmax in CD-1 mouse at 2 mg/kg, ip measured up to 24 hrs by LC-MS/MS; format: ADME, organism-based; settings: in vivo; procedure, shortened: as §1
MV4-11 [6] = assay: cells; settings: Homo sapiens, MV4-11, 72 h, read-out: Activity
[7] = target: Histone-lysine N-methyltransferase NSD2 (Homo sapiens, UniProt O96028, E1009K); assay: Inhibition of NSD2 E1009K mutant (unknown origin) using SAM as substrate preincubated for 10 mins followed by substrate addition measured after 4 hrs by AlphaLISA method
OPM-2 = assay: Antiproliferative activity against human OPM-2 cells assessed as reduction in cell viability incubated for 6 days by CCK8 assay
MV4-11 [8] = assay: Antiproliferative activity against human MV4-11 cells assessed as reduction in cell viability incubated for 6 days by CCK8 assay
[9] = target: Histone-lysine N-methyltransferase 2A (Homo sapiens, UniProt Q03164); assay: Inhibition of MLLI (unknown origin) using SAM as substrate preincubated for 10 mins followed by substrate addition measured after 4 hrs by HTRF method
Procedure, shortened: (§2)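 HTRF assay: inhibitor plus enzyme preincubated 10 min at room temperature, then peptide/SAM mix added and incubated at room temperature. Antibody and SA-XL665 detection mix added for 1 h in subdued light. Emission read at 665 and 620 nm; IC50 from two separate experiments.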

MV4-11 [10] = assay: cells; settings: Homo sapiens, MV4-11, 72 h, read-out: Activity; remark: listed apart in the source
[11] = MRT in CD-1 mouse at 2 mg/kg, iv measured up to 24 hrs by LC-MS/MS; format: ADME, organism-based; settings: in vivo; procedure, shortened: as §1
[12] = target: Histone-lysine N-methyltransferase EZH2 (Homo sapiens, UniProt Q15910); assay: Inhibition of EZH2 (unknown origin) using SAM as substrate preincubated for 10 mins followed by substrate addition measured after 4 hrs by HTRF method; procedure, shortened: as §2
[13] = target: Ras-related protein R-Ras2 (Homo sapiens) (UniProt P62070); assay: Inhibition of RRAS2 transcriptional activity in human KMS-11 cells assessed as reduction in H3K36 methylation at 10 uM measured after 72 hrs by chip q-PCR analysis; format: cell-based
Procedure, shortened: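 KMS11 cells treated with test agent or DMSO. ChIP with magnetic-bead enzymatic chromatin IP kit using anti-H3K36me2, anti-histone H3 and IgG control antibodies. H3K36me2 quantified by qPCR with primers spanning the promoter regions of TGFA, MET, PAK1 and RRAS2.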

[14] = target: T1, Histone-lysine N-methyltransferase NSD2 (Homo sapiens, UniProt O96028); assay: Inhibition of recombinant human N-terminal GST-tagged NSD2 CD (941 to 1240 residues) expressed in Escherichia coli using SAM as substrate in presence of nucleosomes by AlphaLISA method
T1 sequence (O96028 whole entry): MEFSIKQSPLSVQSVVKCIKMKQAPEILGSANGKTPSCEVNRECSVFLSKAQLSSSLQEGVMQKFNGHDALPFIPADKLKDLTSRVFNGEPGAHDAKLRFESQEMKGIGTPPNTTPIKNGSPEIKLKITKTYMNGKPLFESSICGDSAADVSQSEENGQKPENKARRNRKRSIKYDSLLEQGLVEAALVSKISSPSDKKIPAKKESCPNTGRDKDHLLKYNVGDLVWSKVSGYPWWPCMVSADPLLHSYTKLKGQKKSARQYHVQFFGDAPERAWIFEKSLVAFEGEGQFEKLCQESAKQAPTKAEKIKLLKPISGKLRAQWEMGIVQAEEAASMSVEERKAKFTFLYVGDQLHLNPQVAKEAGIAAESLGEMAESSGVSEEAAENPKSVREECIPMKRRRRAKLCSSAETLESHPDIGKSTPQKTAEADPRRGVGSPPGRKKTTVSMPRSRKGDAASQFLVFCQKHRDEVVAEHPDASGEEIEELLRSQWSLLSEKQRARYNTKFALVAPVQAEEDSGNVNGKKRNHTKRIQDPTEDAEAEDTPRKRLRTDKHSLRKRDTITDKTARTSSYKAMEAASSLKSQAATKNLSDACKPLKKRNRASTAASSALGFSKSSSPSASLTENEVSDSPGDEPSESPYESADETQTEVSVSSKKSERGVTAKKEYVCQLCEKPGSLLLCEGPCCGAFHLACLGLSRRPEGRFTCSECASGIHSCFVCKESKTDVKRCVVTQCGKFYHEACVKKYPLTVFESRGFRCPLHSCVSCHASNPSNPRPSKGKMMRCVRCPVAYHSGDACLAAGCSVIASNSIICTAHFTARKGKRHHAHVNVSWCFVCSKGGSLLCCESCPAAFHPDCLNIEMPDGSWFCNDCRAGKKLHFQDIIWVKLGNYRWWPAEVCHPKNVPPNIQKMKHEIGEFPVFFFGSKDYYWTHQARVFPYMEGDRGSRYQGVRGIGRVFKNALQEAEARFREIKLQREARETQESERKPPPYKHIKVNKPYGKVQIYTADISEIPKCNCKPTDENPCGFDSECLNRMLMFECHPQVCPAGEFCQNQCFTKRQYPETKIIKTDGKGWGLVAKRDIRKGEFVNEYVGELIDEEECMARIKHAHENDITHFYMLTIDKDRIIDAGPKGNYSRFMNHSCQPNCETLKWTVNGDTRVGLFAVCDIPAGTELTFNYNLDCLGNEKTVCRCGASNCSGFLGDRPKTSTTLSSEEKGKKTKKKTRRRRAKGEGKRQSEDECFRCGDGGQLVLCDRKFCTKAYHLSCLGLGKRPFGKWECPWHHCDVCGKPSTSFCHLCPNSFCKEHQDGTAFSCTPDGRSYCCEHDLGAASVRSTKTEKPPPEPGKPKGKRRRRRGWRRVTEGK

[15] = Clearance in CD-1 mouse at 2 mg/kg, iv measured up to 24 hrs by LC-MS/MS; format: ADME, organism-based; settings: in vivo
Procedure, shortened: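 CD-1 mice given a single 2 mg/kg i.v. dose (n = 3). Plasma collected at 0–24 h (0.083, 0.25, 0.5, 1, 2, 4, 6, 8, 24 h), deproteinized with methanol/acetonitrile 1:1 and analysed by LC/MS/MS. Clearance derived from the plasma concentration–time data.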

Chain of Histone-lysine N-methyltransferase 2A (Q03164 1-2718 limits assumed): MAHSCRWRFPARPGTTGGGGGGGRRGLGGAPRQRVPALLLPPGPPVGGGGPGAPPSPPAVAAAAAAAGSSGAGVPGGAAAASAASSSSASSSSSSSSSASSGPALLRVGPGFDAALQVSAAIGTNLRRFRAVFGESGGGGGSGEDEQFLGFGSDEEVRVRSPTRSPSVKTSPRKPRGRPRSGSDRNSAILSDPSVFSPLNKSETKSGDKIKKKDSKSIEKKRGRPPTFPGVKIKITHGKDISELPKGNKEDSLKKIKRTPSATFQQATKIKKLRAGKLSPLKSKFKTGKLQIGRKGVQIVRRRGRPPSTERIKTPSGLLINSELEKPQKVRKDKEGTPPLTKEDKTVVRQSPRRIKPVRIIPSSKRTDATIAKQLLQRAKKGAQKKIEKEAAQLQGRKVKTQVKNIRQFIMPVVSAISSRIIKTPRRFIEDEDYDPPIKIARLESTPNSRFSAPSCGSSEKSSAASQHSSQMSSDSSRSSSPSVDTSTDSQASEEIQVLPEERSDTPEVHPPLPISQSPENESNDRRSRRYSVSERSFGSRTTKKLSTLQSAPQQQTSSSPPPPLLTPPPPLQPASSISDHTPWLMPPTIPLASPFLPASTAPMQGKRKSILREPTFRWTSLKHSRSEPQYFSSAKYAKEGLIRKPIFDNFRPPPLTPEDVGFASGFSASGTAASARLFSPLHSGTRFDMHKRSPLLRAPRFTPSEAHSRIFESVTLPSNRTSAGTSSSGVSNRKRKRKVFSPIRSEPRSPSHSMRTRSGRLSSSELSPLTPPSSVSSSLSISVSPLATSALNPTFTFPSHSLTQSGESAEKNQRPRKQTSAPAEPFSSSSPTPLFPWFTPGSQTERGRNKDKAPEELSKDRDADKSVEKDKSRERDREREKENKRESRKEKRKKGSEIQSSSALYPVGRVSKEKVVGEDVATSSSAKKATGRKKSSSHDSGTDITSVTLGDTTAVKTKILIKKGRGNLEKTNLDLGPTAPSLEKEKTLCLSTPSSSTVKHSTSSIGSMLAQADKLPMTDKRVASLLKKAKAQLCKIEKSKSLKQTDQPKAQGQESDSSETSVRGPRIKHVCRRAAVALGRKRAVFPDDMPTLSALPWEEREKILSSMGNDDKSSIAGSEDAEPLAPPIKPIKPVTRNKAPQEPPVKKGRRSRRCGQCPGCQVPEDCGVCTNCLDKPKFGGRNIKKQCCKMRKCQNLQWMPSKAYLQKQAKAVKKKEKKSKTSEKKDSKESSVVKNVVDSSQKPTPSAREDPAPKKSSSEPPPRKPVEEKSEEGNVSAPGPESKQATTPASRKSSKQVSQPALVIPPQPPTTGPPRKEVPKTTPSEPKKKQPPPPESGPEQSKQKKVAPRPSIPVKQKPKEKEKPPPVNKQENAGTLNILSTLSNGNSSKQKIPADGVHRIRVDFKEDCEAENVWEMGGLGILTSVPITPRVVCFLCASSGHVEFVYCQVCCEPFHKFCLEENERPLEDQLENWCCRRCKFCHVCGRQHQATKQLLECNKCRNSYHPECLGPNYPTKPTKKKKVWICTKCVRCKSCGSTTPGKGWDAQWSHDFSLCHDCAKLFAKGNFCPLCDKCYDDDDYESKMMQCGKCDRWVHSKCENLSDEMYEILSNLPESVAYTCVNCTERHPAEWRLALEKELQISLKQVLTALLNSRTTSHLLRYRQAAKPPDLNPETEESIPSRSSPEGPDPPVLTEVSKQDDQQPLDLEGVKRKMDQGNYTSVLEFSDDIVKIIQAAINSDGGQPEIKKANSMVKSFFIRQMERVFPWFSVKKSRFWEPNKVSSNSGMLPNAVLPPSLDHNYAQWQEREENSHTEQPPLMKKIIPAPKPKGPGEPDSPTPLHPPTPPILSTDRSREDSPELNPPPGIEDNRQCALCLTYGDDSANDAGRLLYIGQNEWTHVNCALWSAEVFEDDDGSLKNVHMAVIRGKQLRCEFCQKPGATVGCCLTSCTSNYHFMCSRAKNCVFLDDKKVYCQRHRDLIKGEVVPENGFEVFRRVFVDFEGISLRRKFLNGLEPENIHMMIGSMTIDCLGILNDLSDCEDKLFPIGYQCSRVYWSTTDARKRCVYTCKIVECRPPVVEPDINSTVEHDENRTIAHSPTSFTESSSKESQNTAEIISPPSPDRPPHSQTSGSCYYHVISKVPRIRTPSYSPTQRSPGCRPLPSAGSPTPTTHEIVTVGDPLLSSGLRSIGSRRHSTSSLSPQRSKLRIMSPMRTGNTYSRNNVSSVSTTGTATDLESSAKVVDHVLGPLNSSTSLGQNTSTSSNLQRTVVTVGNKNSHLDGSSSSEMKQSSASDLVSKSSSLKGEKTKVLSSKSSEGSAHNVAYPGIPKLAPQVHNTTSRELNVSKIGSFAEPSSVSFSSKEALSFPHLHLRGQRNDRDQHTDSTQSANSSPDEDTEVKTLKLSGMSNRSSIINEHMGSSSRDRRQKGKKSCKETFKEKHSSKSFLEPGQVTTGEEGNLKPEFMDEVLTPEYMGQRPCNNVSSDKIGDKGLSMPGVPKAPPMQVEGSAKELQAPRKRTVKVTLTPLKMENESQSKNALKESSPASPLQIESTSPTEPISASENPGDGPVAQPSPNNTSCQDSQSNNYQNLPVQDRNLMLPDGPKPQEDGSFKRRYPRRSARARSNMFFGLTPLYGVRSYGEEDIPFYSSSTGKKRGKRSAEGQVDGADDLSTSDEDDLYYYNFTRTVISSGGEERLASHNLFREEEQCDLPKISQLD
Chain of Histone-lysine N-methyltransferase 2A (Q03164 2719-3969 limits assumed): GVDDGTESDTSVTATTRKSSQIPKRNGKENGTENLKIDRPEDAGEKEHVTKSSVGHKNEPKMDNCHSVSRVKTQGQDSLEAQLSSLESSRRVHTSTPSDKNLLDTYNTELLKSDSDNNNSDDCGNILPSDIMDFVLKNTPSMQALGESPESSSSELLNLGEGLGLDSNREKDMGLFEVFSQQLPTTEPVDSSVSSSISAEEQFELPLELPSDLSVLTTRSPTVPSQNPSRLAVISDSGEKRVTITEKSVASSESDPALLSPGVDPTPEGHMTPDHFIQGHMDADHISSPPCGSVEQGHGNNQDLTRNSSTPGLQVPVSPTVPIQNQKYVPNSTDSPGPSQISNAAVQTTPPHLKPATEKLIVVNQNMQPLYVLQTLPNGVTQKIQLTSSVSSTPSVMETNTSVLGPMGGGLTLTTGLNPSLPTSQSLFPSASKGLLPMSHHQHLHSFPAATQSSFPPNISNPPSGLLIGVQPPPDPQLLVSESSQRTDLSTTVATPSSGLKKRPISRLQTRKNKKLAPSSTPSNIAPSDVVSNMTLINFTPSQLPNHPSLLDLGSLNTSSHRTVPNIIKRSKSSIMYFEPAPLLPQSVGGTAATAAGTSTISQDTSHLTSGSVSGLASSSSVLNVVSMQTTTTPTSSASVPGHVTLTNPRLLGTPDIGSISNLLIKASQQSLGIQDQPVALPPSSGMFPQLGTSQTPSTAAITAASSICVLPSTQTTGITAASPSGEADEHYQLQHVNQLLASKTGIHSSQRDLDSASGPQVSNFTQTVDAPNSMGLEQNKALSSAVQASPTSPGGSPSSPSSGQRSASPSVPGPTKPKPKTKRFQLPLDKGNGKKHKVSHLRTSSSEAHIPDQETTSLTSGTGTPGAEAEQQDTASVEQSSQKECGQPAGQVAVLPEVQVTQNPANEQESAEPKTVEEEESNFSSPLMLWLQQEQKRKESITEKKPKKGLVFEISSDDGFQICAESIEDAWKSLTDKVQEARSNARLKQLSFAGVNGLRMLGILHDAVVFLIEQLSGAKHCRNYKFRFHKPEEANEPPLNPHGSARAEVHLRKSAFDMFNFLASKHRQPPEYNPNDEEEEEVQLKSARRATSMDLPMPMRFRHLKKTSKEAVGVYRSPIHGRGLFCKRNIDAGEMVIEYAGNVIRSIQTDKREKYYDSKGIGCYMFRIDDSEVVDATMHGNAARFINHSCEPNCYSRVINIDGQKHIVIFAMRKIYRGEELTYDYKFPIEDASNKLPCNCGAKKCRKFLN
Chain of Histone-lysine N-methyltransferase EZH2 (Q15910 whole entry): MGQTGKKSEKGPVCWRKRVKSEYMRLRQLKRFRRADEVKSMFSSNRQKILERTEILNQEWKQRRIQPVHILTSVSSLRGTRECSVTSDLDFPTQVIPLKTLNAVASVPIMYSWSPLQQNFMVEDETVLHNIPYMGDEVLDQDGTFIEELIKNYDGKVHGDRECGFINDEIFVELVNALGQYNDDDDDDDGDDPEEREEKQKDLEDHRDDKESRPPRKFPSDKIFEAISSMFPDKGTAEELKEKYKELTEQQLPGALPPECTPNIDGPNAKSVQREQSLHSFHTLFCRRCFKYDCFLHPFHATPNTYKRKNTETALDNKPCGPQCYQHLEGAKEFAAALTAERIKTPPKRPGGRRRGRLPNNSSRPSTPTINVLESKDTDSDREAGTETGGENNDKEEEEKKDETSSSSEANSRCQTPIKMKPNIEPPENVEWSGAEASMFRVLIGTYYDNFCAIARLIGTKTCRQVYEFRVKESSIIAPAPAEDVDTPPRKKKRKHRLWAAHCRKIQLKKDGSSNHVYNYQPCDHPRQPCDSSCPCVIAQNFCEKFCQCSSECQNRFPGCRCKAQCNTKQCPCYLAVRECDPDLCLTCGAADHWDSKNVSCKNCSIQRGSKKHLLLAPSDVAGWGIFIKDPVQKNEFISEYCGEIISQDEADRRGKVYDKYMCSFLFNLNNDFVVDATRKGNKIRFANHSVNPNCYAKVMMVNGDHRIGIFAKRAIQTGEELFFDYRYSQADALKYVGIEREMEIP
Chain of Ras-related protein R-Ras2 (Homo sapiens) (P62070 whole entry): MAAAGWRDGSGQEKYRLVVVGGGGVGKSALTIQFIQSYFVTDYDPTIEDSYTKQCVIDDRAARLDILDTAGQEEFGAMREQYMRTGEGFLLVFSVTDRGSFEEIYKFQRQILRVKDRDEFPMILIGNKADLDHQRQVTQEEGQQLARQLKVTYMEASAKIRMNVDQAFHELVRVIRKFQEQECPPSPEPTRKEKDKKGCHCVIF

SMILES: Cl.Nc1cccc2c(S(=O)(=O)NCc3ccccc3)cccc12
- IC50 [1]: > 20 µM
- viability at 10 µM (KMS-11 [2]): 50.4%
- Activity (KMS-11 [3]): Dose-Dependent Effect
- MRT [4]: 31.9 min
- Tmax [5]: 4.98 min
- viability at 5 µM (MV4-11 [6]): 94.4%
- IC50 [7]: 3.1 µM
- Activity (OPM-2): Active
- Activity (MV4-11 [8]): Active
- IC50 [9]: > 20 µM
- viability at 10 µM (MV4-11 [10]): 94%
- MRT [11]: 23.8 min
- IC50 [12]: > 20 µM
- inhibition [13]: Active
- IC50 [14]: 2.7 µM
- clearance [15]: 163 mL/min/kg
